MCL1 BIM primary: inhibitors of human MCL1 binding to BIM-BH3 peptide. Q07820. GST-MCL1 / FITC-Bim-BH3 fluorescence polarization. inhibition, % at 10.9 µM. hit rate 0.68% among 320,000;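 active = inhibition above the mean inhibition of all tested compounds plus 3 SD, set per campaign, cut at about 40% in these data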;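 also: higher means more loss of mP so more displacement of Bim peptide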
T cell modulator: T cell immune modulators affecting CD8 T cell-vesicle binding. 2C CD8+ T cell-vesicle binding, flow cytometry; hits give low values. response (vesicle binding), % at 7 µM. hit rate 0.068% among 330,000. AID 2052;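 active = response, share of CD8 T cells binding vesicles, and their 90th percentile fluorescence all below set limits, cut at about 80% in these data, passing the limit was not always enough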;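 also: values below 100% mean blocked vesicle binding to the CD8+ T cells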
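Material: murine 2C transgenic CD8+ T lymphocytes / Also added: QL9-peptide-loaded Drosophila micro-vesicles bearing Ld, ICAM-1 and B7-1 / Schedule: binding step 1.5 h, 37 °C, antibody labelling 20 min, ice / Signal: flow cytometry, PE anti-B7-1 (FL2) versus Alexa647 anti-CD8 (FL8), PFA-fixed / Evaluation: percent CD8+ FL2 mean versus row control / Benchmarks: naked versus QL9-loaded vesicles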
Mcl1-Bid inh: Mcl-1/Bid interaction inhibition. hit rate 0.97% among 220,000. Q07820. inhibition, % at 21.7 µM. TR-FRET Mcl-1/Bid-Dy647 peptide binding, 1536-well. AID 1021;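 active = compounds that cut the binding signal by more than half at the single screening dose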;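 also: His-tagged Mcl-1 with europium anti-His antibody binding Bid BH3 peptide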
DSG3 Ab inh: blocks pemphigus antibody binding to human desmoglein-3; binding (percent of control), % at 10 µM; AID 588358; hit rate 0.48% among 310,000; DSG3-coupled beads, scFv-anti-DSG3-GFP binding, flow cytometry; hits give low values;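 active = binding more than 3 SD below its plate's average and above zero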;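 also: hits lower antibody fragment binding to DSG3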
Target sequence (P32926 whole entry, looked up, the tested form may be a part): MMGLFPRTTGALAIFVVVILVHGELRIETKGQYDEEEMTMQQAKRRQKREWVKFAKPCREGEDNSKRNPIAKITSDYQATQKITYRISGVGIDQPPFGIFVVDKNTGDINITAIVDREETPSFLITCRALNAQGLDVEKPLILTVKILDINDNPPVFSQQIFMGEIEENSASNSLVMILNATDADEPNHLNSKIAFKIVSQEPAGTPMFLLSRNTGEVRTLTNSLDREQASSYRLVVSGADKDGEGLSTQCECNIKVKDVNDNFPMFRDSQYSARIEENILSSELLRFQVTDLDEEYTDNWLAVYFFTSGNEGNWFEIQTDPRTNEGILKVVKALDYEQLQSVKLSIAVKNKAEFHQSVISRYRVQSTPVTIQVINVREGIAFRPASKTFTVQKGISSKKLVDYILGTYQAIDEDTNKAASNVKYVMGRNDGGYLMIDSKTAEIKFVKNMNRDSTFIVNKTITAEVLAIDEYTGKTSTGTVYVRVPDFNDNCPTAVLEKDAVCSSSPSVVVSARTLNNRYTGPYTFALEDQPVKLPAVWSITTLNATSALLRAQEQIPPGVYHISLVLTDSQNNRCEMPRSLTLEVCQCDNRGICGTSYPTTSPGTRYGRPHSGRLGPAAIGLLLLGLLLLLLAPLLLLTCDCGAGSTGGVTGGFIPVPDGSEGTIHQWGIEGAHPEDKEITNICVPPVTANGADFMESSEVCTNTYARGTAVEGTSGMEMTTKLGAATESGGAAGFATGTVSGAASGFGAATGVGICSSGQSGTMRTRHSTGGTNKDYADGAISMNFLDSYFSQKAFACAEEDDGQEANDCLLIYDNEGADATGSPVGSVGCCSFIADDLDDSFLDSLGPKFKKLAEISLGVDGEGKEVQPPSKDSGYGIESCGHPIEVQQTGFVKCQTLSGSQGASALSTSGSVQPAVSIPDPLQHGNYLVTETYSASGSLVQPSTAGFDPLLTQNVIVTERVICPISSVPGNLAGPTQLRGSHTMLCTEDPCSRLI
Bim-Mcl-1: disrupts Bim peptide binding to human Mcl-1; Q07820; Bead-based flow cytometry, Bim peptide-Mcl-1 binding; AID 1009; inhibition, % at 10 µM; hit rate 0.1% among 190,000; in the data active = inhibition above about 40%
Mcl1 Noxa PPI: Mcl-1/Noxa interaction inhibition. TR-FRET Mcl-1/Noxa peptide binding, 2 h. AID 1022. inhibition, % at 21.7 µM. hit rate 1.5% among 220,000. Q07820;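 active = compounds that cut the protein-peptide binding signal by more than 50% relative to plate controls in a single-dose test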;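 also: His-tagged Mcl-1 with rhodamine Noxa BH3 peptide and terbium anti-His antibody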
A number is an active result; 0 = inactive; - = no result given. In the library only some 2.3% were active in any assay of this set; here they are far more common.

SMILES	MCL1 BIM primary	T cell modulator	Mcl1-Bid inh	DSG3 Ab inh	Bim-Mcl-1	Mcl1 Noxa PPI
COc1cc(CNc2ccc(N3CCOCC3)cc2)cc(Br)c1OC	0	0	0	0	0	0
CCOC(=O)c1c(C)[nH]c(C(=O)CSc2nnc(CC(C)c3ccccc3)o2)c1C (centres undefined)	0	0	0	-	0	0
O=C(/C=C/c1cccc([N+](=O)[O-])c1)Nc1ccc(NC(=O)c2cccs2)cc1	0	0	81	0	0	59
CCn1c(N2CCN(S(=O)(=O)c3ccc(Cl)cc3)CC2)nc2ccccc21	0	0	0	-37.1	0	0
Cc1ccc(C2C(/C=C3/SC(=S)NC3=O)=C(c3cccs3)Oc3ccccc32)cc1 (centres undefined)	0	0	0	0	0	90.4
Cc1cc(/C=C(/C#N)c2nc3ccccc3[nH]2)c(C)n1-c1cccc([N+](=O)[O-])c1	0	0	0	0	0	0
CCNc1nc(NCc2ccccc2)nc(SCC(=O)Nc2ccccc2)n1	0	0	53	0	0	0
Cc1cc(-c2n[nH]c(=S)n2/N=C/c2cc([N+](=O)[O-])ccc2Cl)n[nH]1	-	-	0	0	0	57
CCOC(=O)C1=C(O)c2ccccc2C(=O)/C1=C\c1ccc(CC)cc1	0	0	52	0	0	85
CCOC(=O)C1CCN(c2c(NCCCN(CC)Cc3ccccc3)c(=O)c2=O)CC1	0	0	0	0	0	71
COc1ccc(OC)c(CN2CCC(C(=O)N3CCOCC3)CC2)c1	0	0	53	0	0	0
CCOC(=O)c1c(NC(=O)CSc2nnc(C)s2)sc2c1CCN(C)C2	0	0	0	-	0	68
Cc1ccc2oc(=O)c3cnn(CC(=O)NC4CCCCC4C)c3c2c1 (centres undefined)	0	0	65	0	0	0
Cc1ccc2nc(-c3ccc(NC(=O)CCS(=O)(=O)c4ccccc4)cc3)sc2c1	0	0	0	0	0	0
CCN(CC)c1ccc(NC(=O)CCCCC(=O)Nc2ccc(N(CC)CC)cc2)cc1	0	0	-	88	-	-
Cc1[nH]n(-c2ccccc2)c(=O)c1N=Nc1ccc2c(c1)OCO2	0	0	0	0	0	0
O=C(NC1CCCC1)c1cc(Cl)ccc1[N+](=O)[O-]	0	0	0	0	0	0
C/C(=N\NC(=O)c1ccccn1)c1ccc(Cl)cc1	0	0	0	0	-	0
N#Cc1c(-c2ccc(F)cc2)cc(-c2cccnc2)nc1N	0	0	0	0	0	0
Cc1ccc2c(c1)c(C1=NC(=S)NC1=O)c(O)n2C	0	0	0	0	0	54.9
COc1ccc(/C=C/C(=O)c2ccc(NC3=NCCCS3)cc2)cc1OC	0	0	0	0	0	51
COc1ccc(S(=O)(=O)N(C)c2ccc(C(=O)Nc3cccnc3)cc2)cc1	0	0	-	0	-	-
NC1=NC(=O)/C(=C/c2cn(CCC(=O)O)nc2-c2ccc(F)cc2)S1	0	0	0	0	0	54.6
O=C(c1cccc(Cl)c1)N1CCN(Cc2ccccc2F)CC1	0	0	69	0	0	0
O=C(Nc1nc(-c2ccccn2)cs1)c1ccc([N+](=O)[O-])o1	0	0	0	0	-	90
SMILES	MCL1 BIM primary	T cell modulator	Mcl1-Bid inh	DSG3 Ab inh	Bim-Mcl-1	Mcl1 Noxa PPI
Cc1ccc(N2C(=O)[C@@H]3[C@H](C2=O)C2c4ccccc4C=CN2[C@@H]3C(=O)c2ccco2)cc1 (some centres undefined)	-	-	0	0	0	0
O=Cc1cn(-c2ccccc2)nc1-c1cc2cc(O)ccc2oc1=O	0	0	61.2	0	0	0
O=C1OCCC1=COCCCCCOC=C1CCOC1=O	-	-	-	0	-	-
CCN(CC)CCNC(=O)c1ccc(NC(C)=O)cc1	0	0	0	0	0	0
Cn1c2ccccc2c(=O)c2c(=O)n(C3CCCCCC3)c(C3CCCCC3)nc21	-	-	88.8	0	0	0
Cn1c(=O)c2c(ncn2CC(=O)Nc2cc(S(=O)(=O)N3CCCCC3)ccc2Cl)n(C)c1=O	-	0	-	0	-	-
O=C(O)CSc1cc(NS(=O)(=O)c2ccc(Cl)cc2)c2ccccc2c1O	0	0	-	0	-	-
Cc1cc(=O)oc2cc(OCc3ccc(C(=O)OCC(=O)NC4CCS(=O)(=O)C4)cc3)ccc12 (centres undefined)	0	0	0	70.2	-	0
O=C(O)CN1C(=O)/C(=C\c2cn(-c3ccccc3)nc2-c2ccccc2)SC1=S	0	0	-	0	-	-
O=C(/C=C/c1c(F)cccc1Cl)N1CCc2ccccc2C1	0	0	-	0	-	-
Cc1cnc(C(=O)Nc2ccc(N3CCCCC3)cc2)cn1	0	0	0	0	0	0
Cc1cc(=O)oc2cc(OCC(=O)N/N=C/c3cc([N+](=O)[O-])ccc3O)ccc12	0	0	81.5	0	0	73.2
CCc1ccccc1NC(=O)c1cccc(NC(=O)/C=C/c2ccco2)c1	0	0	0	0	0	0
Cc1oc2cc(O)ccc2c(=O)c1-c1ccccc1	0	0	0	0	0	0
Cc1ccccc1NC(=O)Cn1cnc2c(oc3nc4c(cc32)COC(C)(C)C4)c1=O	0	0	0	0	0	0
COC(=O)c1c(NC(=O)COC(=O)c2ccccn2)sc(C)c1C	0	0	-	0	-	-
O=C(c1ccc(F)cc1)C1CCN(C(=O)c2ccccc2F)CC1	0	0	-	0	-	-
Cn1ncc(N=Cc2c(O)ccc3ccccc23)c1C(=O)Nc1cccc(Cl)c1	45.8	0	54.7	0	0	0
O=C(/C=C/c1cccs1)Nc1nc(-c2ccccc2)cs1	0	0	0	-	0	0
CCC(=O)N(CC)c1nc(-c2ccc(OC)cc2)cs1	0	0	54	73	0	0
COc1ccc(-c2cc(C(=O)Nc3c(C)n(C)n(-c4ccccc4)c3=O)c3ccccc3n2)c(OC)c1	0	0	-	-	-	-
COc1cc(/C=N/NC(=O)c2cc(-c3ccco3)nc3ccccc23)cc(OC)c1O	0	0	0	0	-	82
CCCc1ccc(-c2cc(C(=O)N3CCN(c4ccccn4)CC3)c3ccccc3n2)cc1	0	0	-	0	-	-
CCOc1ccc(NC(=O)c2ccc3c(c2)S(=O)(=O)N=C2CCCCCN23)cc1	-	-	-	77.5	-	-
CC1CC(C)CN(S(=O)(=O)c2cccc3cccnc23)C1 (centres undefined)	0	0	0	0	0	0
SMILES	MCL1 BIM primary	T cell modulator	Mcl1-Bid inh	DSG3 Ab inh	Bim-Mcl-1	Mcl1 Noxa PPI
CCOc1ccc(OCCNC(=O)c2ccc3c(c2)nnn3CC)cc1	-	0	-	0	-	-
Cc1cccc(OCCCC(=O)Nc2ccc(N(C)C)cc2)c1	0	0	0	0	0	77
Cc1ccc(NC(=O)COC(=O)CCc2c[nH]c3ccccc23)c(C)c1	0	0.0	-	0	-	-
O=C(CCC(=O)N(CC(=O)NC1CCCCC1)c1ccc(F)cc1)Nc1nccs1	0	0	-	0	-	-
O=C(O)CCCC(=O)Nc1cccc(C(=O)Nc2ccccc2C(=O)O)c1	0	0	82	0	0	0
Cc1ccc(S(=O)(=O)NCC(c2ccc3c(c2)OCO3)N2CCN(c3ccccc3)CC2)cc1 (centres undefined)	0	0	-	0	-	-
O=C(Cc1nnc(NC(=O)c2ccccc2)s1)N/N=C/c1ccco1	0	0.0	0	0	0	0
Cc1ccc(-c2n[nH]c(=S)n2C)cc1Cl	0	0	0	0	0	53.3
CCCC(=O)Nc1ccc2oc(-c3cccnc3)nc2c1	0	0	85.8	-	0	0
O=C(COc1ccc([N+](=O)[O-])cc1)NNC(=O)C1COc2ccccc2O1 (centres undefined)	-	-	-	0	-	-
CC(=O)Nc1ccc(OCc2cn(CC(=O)c3ccc(O)cc3)nn2)cc1	-	-	-	0	-	-

From PubChem BioAssay
